ChEMBL document CHEMBL3576759, “Antineoplastic agents. 599. Total synthesis of dolastatin 16” (2015)
In brackets after ≈: the same amount, converted by molar mass.

Key:
NCI-H460 [1] = assay: Growth inhibition of human NCI-H460 cells using MeOH as solvent after 48 hrs by sulforhodamine B assay; assay type: functional; conditions: NCI-H460, 48 h
Procedure, shortened: (§1)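 NCI-standard SRB protocol. Cells in RPMI1640 with 5% fetal bovine serum were seeded in 96-well plates and held 24 h before serial compound dilutions were added. After 48 h, cells were fixed with trichloroacetic acid, stained with sulforhodamine B and read by optical density. GI50 is the concentration giving 50% reduction in net protein increase.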

DU-145 [2] = assay: Growth inhibition of human DU145 cells using MeOH as solvent after 48 hrs by sulforhodamine B assay; assay type: functional; conditions: DU-145, 48 h; procedure, shortened: as §1
MCF7 [3] = assay: Growth inhibition of human MCF7 cells using DMSO as solvent after 48 hrs by sulforhodamine B assay; assay type: functional; procedure, shortened: as §1
SF-268 [4] = assay: Growth inhibition of human SF268 cells using DMSO as solvent after 48 hrs by sulforhodamine B assay; assay type: functional; procedure, shortened: as §1
MCF7 [5] = assay: Growth inhibition of human MCF7 cells using MeOH as solvent after 48 hrs by sulforhodamine B assay; assay type: functional; conditions: MCF7, 48 h; procedure, shortened: as §1
[6] = Growth inhibition of human KM20L2 cells using DMSO as solvent after 48 hrs by sulforhodamine B assay; assay type: functional, KM-20L2; procedure, shortened: as §1
DU-145 [7] = assay: Growth inhibition of human DU145 cells using DMSO as solvent after 48 hrs by sulforhodamine B assay; assay type: functional; procedure, shortened: as §1
[8] = Growth inhibition of human BxPC3 cells using DMSO as solvent after 48 hrs by sulforhodamine B assay; assay type: functional, BXPC-3; procedure, shortened: as §1
NCI-H460 [9] = assay: Growth inhibition of human NCI-H460 cells using DMSO as solvent after 48 hrs by sulforhodamine B assay; assay type: functional; procedure, shortened: as §1
[10] = Growth inhibition of human KM20L2 cells using MeOH as solvent after 48 hrs by sulforhodamine B assay; assay type: functional; conditions: KM-20L2, 48 h; procedure, shortened: as §1
SF-268 [11] = assay: Growth inhibition of human SF268 cells using MeOH as solvent after 48 hrs by sulforhodamine B assay; assay type: functional; conditions: SF-268, 48 h; procedure, shortened: as §1
[12] = Growth inhibition of human BxPC3 cells using MeOH as solvent after 48 hrs by sulforhodamine B assay; assay type: functional; conditions: BXPC-3, 48 h; procedure, shortened: as §1

Work on CC(C)[C@H]1NC(=O)[C@@H]2CCCN2C(=O)[C@H]([C@H](C)Cc2ccccc2)NC(=O)[C@@H]2CCCN2C(=O)[C@@H](C(C)C)N(C)C(=O)[C@@H](C(C)C)OC(=O)[C@@H]2CCCN2C(=O)[C@H](C)OC(=O)[C@@H]1C (stereo in doubt; 1) yielded a GI50 (NCI-H460 [1]) greater than 10 µg/mL, a GI50 (DU-145 [2]) greater than 10 µg/mL and a GI50 (MCF7 [3]) greater than 10 µg/mL. It also gave a GI50 (SF-268 [4]) greater than 10 µg/mL, a GI50 (MCF7 [5]) greater than 10 µg/mL and a GI50 [6] greater than 10 µg/mL. It also gave a GI50 (DU-145 [7]) greater than 10 µg/mL, a GI50 [8] greater than 10 µg/mL and a GI50 (NCI-H460 [9]) greater than 10 µg/mL. For the same compound, the GI50 [10] was greater than 10 µg/mL, the GI50 (SF-268 [11]) was greater than 10 µg/mL and the GI50 [12] was greater than 10 µg/mL.
Work on CC(C)[C@H]1NC(=O)[C@@H]2CCCN2C(=O)[C@H]([C@H](C)Cc2ccccc2)NC(=O)[C@@H]2CCCN2C(=O)[C@@H](C(C)C)N(C)C(=O)[C@@H](C(C)C)OC(=O)[C@@H]2CCCN2C(=O)[C@H](C)OC(=O)[C@@H]1C (stereo in doubt) yielded a GI50 (MCF7 [3]) of 0.027 µg/mL (≈ 0.0307 µM), a GI50 (SF-268 [4]) of 0.016 µg/mL (≈ 0.0182 µM) and a GI50 [6] of 0.013 µg/mL (≈ 0.0148 µM). The GI50 (DU-145 [7]) was 0.009 µg/mL (≈ 0.0102 µM), the GI50 [8] was 0.05 µg/mL (≈ 0.0569 µM) and the GI50 (NCI-H460 [9]) was 0.27 µg/mL (≈ 0.307 µM).
